Assay: Toxicity liver stage against HepG2, at 10uM
Format: cell-based
Design: test concentration 10 uM, cell line HepG2-A16-CD81EGFP
Details: human, HepG2-A16-CD81EGFP cells; read-out: INHIBITION
Outline: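 Uninfected HepG2-A16-CD81EGFP cells, 3 × 10^3 per well, 1536-well, plated on prespotted compound at 10 μM final, parasite-free screening media added to match infected plates; puromycin 10 μM positive, DMSO 0.5% negative; run in parallel with 48 h PbLuc assay at 37 °C, 5% CO2; viability by CellTiter-Glo luminescence, normalized to controls.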

SMILES: Cn1cnc2c1CCN(CC(O)c1ccc3c(c1)OCCO3)C2 (stereo unspecified)
- cytotoxicity at 10 µM: -13.7%

SMILES: CCS(=O)(=O)CC(=O)NC(c1ccc(F)cc1)C1CCCC1 (stereo unspecified)
- cytotoxicity at 10 µM: 4.57%

SMILES: Cc1cc(CNC(=O)N2CCN(c3nc(C)c(C)s3)CC2)no1
- cytotoxicity at 10 µM: -1.01%

SMILES: CS(=O)(=O)N1CC[C@H]2OCC[C@@]2(C(=O)NCC2CC2)C1
- cytotoxicity at 10 µM: -98.2%

SMILES: CC(=O)N1CC[C@H]2OCC[C@@]2(C(=O)NCc2cnc(C)cn2)C1
- cytotoxicity at 10 µM: -106%

SMILES: CC(C)CC(=O)N1CC[C@@H]2CN(Cc3cccnc3)S(=O)(=O)[C@@H]2CC1
- cytotoxicity at 10 µM: -103%

SMILES: O=C(CC1CC1)N1CCC2(COCc3cnc(-c4cccnc4)nc32)C1 (stereo unspecified)
- cytotoxicity at 10 µM: -106%

SMILES: Cn1ccc(-c2cc(C(=O)N3CCC(O)CC3)c3ccccn23)n1
- cytotoxicity at 10 µM: -98.3%

SMILES: c1cc(CN2CCCn3nnc(COCC4CC4)c3C2)ccn1
- cytotoxicity at 10 µM: -113%

SMILES: COCCO[C@H]1CCN(C(=O)c2ccc[nH]2)[C@H]1Cc1ccncc1
- cytotoxicity at 10 µM: -5.46%

SMILES: Cc1ccccc1CSc1nc(N)cc(N2CCC(CC(N)=O)CC2)n1
- cytotoxicity at 10 µM: -10.4%

SMILES: O=c1cc(CN2CC[C@@]3(O)CCCC[C@H]3C2)c2cccc3c2n1CCC3
- cytotoxicity at 10 µM: -0.948%

SMILES: Fc1ccc2[nH]c(C3CCCN3Cc3c[nH]cn3)nc2c1 (stereo unspecified)
- cytotoxicity at 10 µM: 0.786%

SMILES: COCC[C@]1(O)CCN(c2ncc(Cl)cc2F)C[C@H]1C
- cytotoxicity at 10 µM: 12.8%

SMILES: c1ccc(C2CCCCN2Cc2nc(-c3cnccn3)no2)nc1 (stereo unspecified)
- cytotoxicity at 10 µM: -8.04%

SMILES: OCCc1cn(CC2CCCN(Cc3nccs3)C2)nn1 (stereo unspecified)
- cytotoxicity at 10 µM: -6.51%

SMILES: Cc1cc(NCCCC(F)(F)F)n2nc(C)cc2n1
- cytotoxicity at 10 µM: 0.894%

SMILES: O=C1CN(C(=O)CC2c3ccccc3CCc3ccccc32)CCN1
- cytotoxicity at 10 µM: 9.98%

SMILES: COc1cccc(-c2n[nH]cc2C(=O)NC(C)CC(=O)O)c1 (stereo unspecified)
- cytotoxicity at 10 µM: -8.91%

SMILES: COc1cccc(OC2CN(C(=O)C3CCCN(C(=O)N(C)C)C3)C2)c1 (stereo unspecified)
- cytotoxicity at 10 µM: 0.754%

SMILES: Cc1ccc(-c2ncc(C(=O)N3CCC[C@H](N)C3)c(O)n2)cc1
- cytotoxicity at 10 µM: -7.14%

SMILES: CN(C)C(=O)N1CC[C@]2(O)CCN(C(=O)c3ccc(C#N)nc3)C[C@@H]2C1
- cytotoxicity at 10 µM: -51%

SMILES: Cn1cc2ncn(CCC3CCN(Cc4ccccc4)C3)c(=O)c2n1 (stereo unspecified)
- cytotoxicity at 10 µM: 1.28%

SMILES: CN1CCCN(Cc2nc(Cc3ccccc3)n[nH]2)CC1
- cytotoxicity at 10 µM: -7.47%

SMILES: CN1CCCN(C(=O)c2csc(-c3ccc(C(F)(F)F)cc3)n2)CC1
- cytotoxicity at 10 µM: -5.81%

SMILES: CCC(CO)N(C/C(C)=C/c1ccco1)Cc1ccsc1 (stereo unspecified)
- cytotoxicity at 10 µM: 1.12%

SMILES: CN(C)c1nc2c(c(N3CCC4(CCCNC4=O)C3)n1)CCCC2 (stereo unspecified)
- cytotoxicity at 10 µM: -5.81%

SMILES: CC(C)Cn1cncc1CNC(=O)c1cccc(CC2CCNCC2)c1
- cytotoxicity at 10 µM: -4.47%

SMILES: CCN1CCN(CCCNc2ncccn2)CC1
- cytotoxicity at 10 µM: 3.41%

SMILES: CCCN(Cc1cccnc1)C(=O)C1CCCN(C)C1 (stereo unspecified)
- cytotoxicity at 10 µM: 9.77%

SMILES: c1ccc(CN2CCC(NCCSc3ncn[nH]3)C2)cc1 (stereo unspecified)
- cytotoxicity at 10 µM: -2.76%

SMILES: CC(C)(C)NS(=O)(=O)c1ccc(NC(=O)C2CC2)cc1
- cytotoxicity at 10 µM: -6.73%

SMILES: Cn1ccnc1CN1CCCC(Cc2ccccn2)C1 (stereo unspecified)
- cytotoxicity at 10 µM: 2.75%

SMILES: C=C(C)CN1CCN(Cc2nccn2C)C(C)C1 (stereo unspecified)
- cytotoxicity at 10 µM: -14.6%

SMILES: CCOc1ncccc1C(=O)N1CCCC(n2nc(C)nc2C)C1 (stereo unspecified)
- cytotoxicity at 10 µM: -8.47%

SMILES: Cc1ccc(NS(=O)(=O)c2cc3c(c(C(=O)O)c2)OCCO3)c(F)c1
- cytotoxicity at 10 µM: -9.36%

SMILES: CC(C)c1nccn1C1CCCN(C(=O)c2cccc3c2OCO3)C1 (stereo unspecified)
- cytotoxicity at 10 µM: -7.71%

SMILES: COc1cc(CNCc2c(C)nn(C)c2N(C)C)ccn1
- cytotoxicity at 10 µM: -9.48%

SMILES: O=C(c1ccnc(C2CCNCC2)c1)N1CCCOCC1
- cytotoxicity at 10 µM: -3.64%

SMILES: CNC(=O)N1CCC2(CC1)CN(C(C)C)Cc1cc(F)ccc12
- cytotoxicity at 10 µM: -2.82%

SMILES: O=C(c1ccoc1)N1CCCC2(CCC(=O)N2Cc2cccnc2)C1 (stereo unspecified)
- cytotoxicity at 10 µM: -4.41%

SMILES: Cn1cc(N2CC3(CCN(CC4CCC4)CC3)OCC2=O)cn1
- cytotoxicity at 10 µM: -0.269%

SMILES: Cc1cnc(N2CCN3C[C@H](OCc4cccc(C)n4)C[C@H]3C2)nc1
- cytotoxicity at 10 µM: -1.25%

SMILES: CCCNC(c1ccc(F)cc1)c1cccnc1 (stereo unspecified)
- cytotoxicity at 10 µM: 3.41%

SMILES: CNC(=O)CN1CCCC12CCN(C(=O)c1ccc(F)cc1)CC2
- cytotoxicity at 10 µM: 5.03%

SMILES: CNC(=O)[C@@H]1C[C@H]2CN(Cc3csc(C)n3)C[C@H]2N1C(C)C
- cytotoxicity at 10 µM: 7.08%

SMILES: Cc1ccc(CN2CC[C@@H](O)[C@@H]2Cc2ccccc2)o1
- cytotoxicity at 10 µM: 1.73%

SMILES: O=C1N(CC2CC2)CCC12CCCN(c1ncc(F)cn1)C2 (stereo unspecified)
- cytotoxicity at 10 µM: 4.79%

SMILES: Cc1ccc(CN2Cc3nnn(C)c3C(COCC(=O)N(C)C)C2)s1 (stereo unspecified)
- cytotoxicity at 10 µM: 10.1%

SMILES: CCN1CC2(CC1=O)CN(Cc1ccc(C)o1)CCN(C(=O)C(C)C)C2 (stereo unspecified)
- cytotoxicity at 10 µM: 2.84%

SMILES: CC(C)CC(=O)N1CC[C@H]2N(C)CC[C@@]2(C(=O)Nc2ccccc2)CC1
- cytotoxicity at 10 µM: -4.71%

SMILES: COc1cc(N2C[C@@H]3COC[C@]3(COc3cccnc3)C2)ncn1
- cytotoxicity at 10 µM: 2.13%

SMILES: Cc1ccc(CN2CCn3c(C(=O)N(C)C)cnc3C2)s1
- cytotoxicity at 10 µM: 5.97%

SMILES: COCC(=O)N1CCC2(CC1)CCN(Cc1ccccn1)C2=O
- cytotoxicity at 10 µM: 1.62%

SMILES: CC(C)N1CCO[C@@H]2CN(S(=O)(=O)c3cccs3)CC[C@@H]2C1
- cytotoxicity at 10 µM: 5.9%

SMILES: CCOc1ncnc2c1CCN(C(=O)CN(C)C)CC2
- cytotoxicity at 10 µM: -5.12%

Reference: ChEMBL document CHEMBL4513216, “Probing the Open Global Health Chemical Diversity Library for Multistage-Active Starting Points for Next-Generation Antimalarials” (ACS Infect Dis, 2020)
